Published values pooled from the literature.
Lines come from different studies, so protocols differ.
Target: Tyrosine-protein kinase FRK (FRK, Homo sapiens, UniProt P42685)

Cc1cc(NC(=O)c2cccc3cc(-c4cccc5[nH]nc(N)c45)ccc23)ccc1F
activity vs control (enzyme activity; inhibitor; 0.1 µM): 67%

Cc1nc(N2CC[C@@H](O)C2)ncc1-c1cc(C(F)(F)F)cc2[nH]ncc12
remaining binding (cell-free assay; competition with immobilised ligand; 1 µM): 98%

O=c1cc(-c2cccc3c2Sc2ccccc2S3)oc(N2CCOCC2)c1
remaining activity (enzyme activity; inhibitor; 0.5 µM): 99.5%

Cc1ccc(C(=O)NCc2ccsc2)cc1C#Cc1cn(C(C)C)c2ncnc(N)c12
activity vs control (enzyme activity; inhibitor; 1 µM): 2%

C[C@@H]1CN(c2cc(-c3n[nH]c4ccc(OC5(C)CC5)cc34)ncn2)C[C@H](C)O1
remaining binding (cell-free assay; competition with immobilised ligand; 0.1 µM): 100%

CCN(CC)c1ccc(C2=NNC(=O)CC2C)cc1[N+](=O)[O-] (stereo not shown)
remaining activity (enzyme activity; inhibitor; 10 µM): 83%

COc1cc(Cl)c(C(=O)N[C@@H](CN[C@H]2CC[C@@H](N)CC2)Cc2ccc(C#N)cc2)cc1-c1ccc(CN[C@H](C)c2ccc(C)cc2)o1
remaining activity (enzyme activity; inhibitor; 1 µM): 99%

O=C(Nc1cnn(-c2csc(C(=O)NC3COC3)c2)c1)Nc1c(F)cccc1Cl
remaining activity (enzyme activity; inhibitor; 5 µM): 95.6%

C[C@H](NC(=O)c1cnc2n1[C@](C)(Cc1ccc(C#N)cc1)C(=O)N2c1cc(Cl)c(F)c(Cl)c1)C(=O)NC1(c2ccccn2)CC1
remaining binding (cell-free assay; competition with immobilised ligand; 1 µM): 68%

COc1cc2ncnc(Nc3ccc(Oc4ccccc4)c(C)c3C)c2cc1OC
inhibition (enzyme activity; inhibitor; 1 µM): 20%

CC1=C(C#N)[C@@H](c2ccc3[nH]nc(C)c3c2)C(C#N)=C(c2ccc(Cl)cc2)N1
remaining binding (cell-free assay; competition with immobilised ligand; 1 µM): 100%

CCN(CC)CCNC(=O)c1c(C)[nH]c(/C=C2\C(=O)Nc3ccc(F)cc32)c1C
inhibition (enzyme activity; inhibitor; 10 µM): 93%

O=C1Nc2ccc(Cl)cc2C1=Cc1cc(Cl)c(O)c(Cl)c1
remaining signal (cell-free assay; 0.5 µM): 70.3%

CN([C@@H]1CCc2c(CC(=O)O)c3cc(S(C)(=O)=O)ccc3n2C1)S(=O)(=O)c1ccc(F)cc1
remaining binding (cell-free assay; competition with immobilised ligand; 1 µM): 100%

CC(C)(C)c1nc2c(s1)c1nc(N)ncc1c1ccc(NS(=O)(=O)c3c(F)cccc3F)c(F)c12
remaining activity (enzyme activity; inhibitor; radiometric; 1 µM): 103%

O=C1CCc2cc(Nc3cc(OC4CCOCC4)c([N+](=O)[O-])cc3Cl)ccc2N1
remaining binding (cell-free assay; competition with immobilised ligand; 1 µM): 73%

CCCOc1ccc(OC)c(F)c1C(=O)c1ccc(C(=O)N[C@@H]2CNC[C@H]2NC(=O)c2ccc3[nH]ncc3c2)cc1
remaining activity (enzyme activity; inhibitor; 10 µM): 96%

CN1CC(Oc2cnc(C#N)cc2-c2ccn3nc(NC(=O)C4CC4)cc3c2)C1
inhibition (enzyme activity; inhibitor; 1 µM): 0%

O=c1c2ccccc2[nH]c(=S)n1CCN1CCC(=C(c2ccc(F)cc2)c2ccc(F)cc2)CC1
remaining activity (enzyme activity; inhibitor; 0.5 µM): 100%

COc1cc2nccc(Oc3ccc(NC(=O)c4c5n(n(-c6ccc(F)cc6)c4=O)CCCC5)cc3)c2cc1OC
inhibition (enzyme activity; inhibitor; 0.1 µM): 86%

O=C1NC(=O)c2cc(Nc3ccc(F)cc3)c(Nc3ccc(F)cc3)cc21
remaining signal (cell-free assay; 0.5 µM): 97.2%

Cc1c(C(=O)O)cc(-c2ccc(C3CCNCC3)cc2)c2ccc(-c3ccc(C(F)(F)F)cc3)cc12
remaining binding (cell-free assay; competition with immobilised ligand; 1 µM): 100%
